Measured values as given in ChEMBL document CHEMBL3813612, “Carolignans from the Aerial Parts of Euphorbia sikkimensis and Their Anti-HIV Activity” (J Nat Prod, 2016).

Legend:
[1] = test system: Human immunodeficiency virus 1; assay: Antiviral activity against HIV1 NL4-3 infected in human MT4 cells assessed as reduction in viral replication measured on day 3 post infection by luciferase reporter gene assay; type: functional, organism-based
[2] = test system: MT4; assay: Cytotoxicity against human MT4 cells assessed as reduction in cell viability after 3 days by CytoTox-Glo assay; type: cell-based; conditions: mt4, 72 h
Method in brief: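 MT4 cells were cultured with various compound concentrations for 3 days. Viability was read by the CytoTox-Glo assay following the manufacturer's protocol. CC50 is the concentration giving a 50% reduction in cell viability.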

[3] = Selectivity index, ratio of CC50 for human MT4 cells to EC50 for HIV1 NL4-3 infected in human MT4 cells; type: toxicity, cell-based; conditions: read-out: Ratio CC50/EC50
[4] = Human immunodeficiency virus 1, NL4-3, MT4, 72 h

| SMILES | EC50 [1, 4] | CC50 ([2]; 72 h) | selectivity ratio [3] | EC50 ([1]; mt4) | CC50 [2] |
| --- | --- | --- | --- | --- | --- |
| COc1cc(/C=C/C(=O)OCCCc2ccc(O[C@@H](COC(=O)/C=C/c3ccc(O)c(OC)c3)[C@H](OC)c3ccc(O)c(OC)c3)c(OC)c2)ccc1O (stereo in doubt; 1a) | 6.3 µM | 21 µM | 3.3 | – | – |
| COc1cc(/C=C/C(=O)OCCCc2ccc(O[C@H](COC(=O)/C=C/c3ccc(O)c(OC)c3)[C@@H](OC)c3ccc(O)c(OC)c3)c(OC)c2)ccc1O (stereo in doubt; 1b) | 5.3 µM | 17 µM | 3.2 | – | – |
| COc1cc(/C=C/C(=O)OCCCc2ccc(O[C@H](COC(=O)/C=C/c3ccc(O)c(OC)c3)[C@@H](OC)c3ccc(O)c(OC)c3)c(OC)c2)ccc1O (stereo in doubt; 2a) | – | – | – | > 10 µM | – |
| CCOC(=O)/C=C/c1ccc(O)c(OC)c1 [ETHYL FERULATE] | > 10 µM | – | – | – | > 10 µM |
| COc1cc(/C=C/C(=O)O)ccc1O [FERULATE] | > 10 µM | – | – | – | > 10 µM |
| Cc1cn([C@H]2C[C@H](N=[N+]=[N-])[C@@H](CO)O2)c(=O)[nH]c1=O [ZIDOVUDINE] | – | – | – | – | > 0.1 µM |
